Measured values taken from ChEMBL document CHEMBL4364238, “Discovery of BNC375, a Potent, Selective, and Orally Available Type I Positive Allosteric Modulator of α7 nAChRs” (ACS Med Chem Lett, 2019).
Activity calls are given as the source filed them. The rule behind the calls is not given here.

Assays:
[1] = molecular target: Neuronal acetylcholine receptor subunit alpha-7 (Rattus norvegicus) (UniProt Q05941); test: Positive allosteric modulator activity at rat alpha7 nAChR expressed in GH4C1 cells assessed as potentiation of acetylcholine response at 3 uM at -70 mV holding potential preincubated for 30 secs followed by co-application with acetylcholine by automated patch clamp assay; assay type: cell-based
In short: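 Automated planar patch clamp on stable GH4C1 (rat) cell lines expressing rat α7 nAChR; test compound at 3 μM with an EC₂₀ acetylcholine challenge; percent change in peak current versus acetylcholine alone taken as P₃.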

Mus musculus [2] = test: Reversal of scopolamine-induced memory impairment in mouse assessed as increase in spontaneous alteration at 3 mg/kg, po administered with compond and scopolamine at 60 mins and 30 mins respectively prior to test by T-maze test; assay type: functional; details: read-out: INH
In short: (§1)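 Mouse T-maze continuous alternation task with scopolamine-induced impairment of spontaneous alternation; compound given orally in saline-based vehicle with 25% Cremophor ELP over 0.003–10.0 mg/kg; group means compared by one-way ANOVA then Fisher's PLSD, p < 0.05 significant.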

Mus musculus [3] = test: Reversal of scopolamine-induced memory impairment in mouse assessed as percentage of increase in spontaneous alteration at 10 mg/kg, po administered with compond and scopolamine at 60 mins snd 30 mins respectively prior to test by T-maze test; assay type: functional; details: read-out: INH; in short: as §1
Mus musculus [4] = test: Reversal of scopolamine-induced memory impairment in mouse assessed as increase in spontaneous alteration at 1 mg/kg, po administered with compond and scopolamine at 60 mins and 30 mins respectively prior to test by T-maze test; assay type: functional; details: read-out: INH; in short: as §1
[5] = Apparent permeability in human Caco2 cells; assay type: ADME, cell-based; details: Caco-2
[6] = Plasma clearance in Sprague-Dawley rat at 4 mg/kg administered as single IV bolus dose; assay type: ADME, organism-based
In short: (§2)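 Single IV bolus of 4.0 mg/kg in male Sprague–Dawley rats; dosing solution 1.1 mg/mL in saline-based vehicle with 0.1 M hydroxypropyl-β-cyclodextrin and 10% (v/v) DMSO; plasma pharmacokinetic parameters derived.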

[7] = Half life in Sprague-Dawley rat plasma at 4 mg/kg administered as single IV bolus dose; assay type: ADME, organism-based; in short: as §2
[8] = molecular target: Neuronal acetylcholine receptor subunit alpha-7 (Rattus norvegicus) (UniProt Q05941); test: (§3) Positive allosteric modulatory activity at rat alpha7 nAChR expressed in GH4C1 cells assessed as AUC of potentiation of peak current at -70 mV holding potential preincubated for 30 secs followed by co-application with acetylcholine by manual patch clamp assay relative to peak current potentiation; assay type: cell-based
In short: (§4)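 Conventional manual patch-clamp with a fast-application system on stable GH4C1 cells expressing rat α7 nAChR; currents evoked by acetylcholine with and without test compound; peak-current change relative to acetylcholine alone gives potentiation (P₃ at 3 μM; concentration–response for EC₅₀ and Pmax).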

[9] = Volume of distribution at steady state in Sprague-Dawley rat at 4 mg/kg administered as single IV bolus dose; assay type: ADME, organism-based; details: in vivo, read-out: Vdss; in short: as §2
[10] = Oral bioavailability in Sprague-Dawley rat; assay type: ADME, organism-based; details: in vivo
[11] = molecular target: Neuronal acetylcholine receptor subunit alpha-7 (Rattus norvegicus, UniProt Q05941); test: Positive allosteric modulatory activity at rat alpha7 nAChR expressed in GH4C1 cells assessed as potentiation of acetylcholine response at -70 mV holding potential preincubated for 30 secs followed by co-application with acetylcholine by manual patch clamp assay; assay type: cell-based; in short: as §4
[12] = Stability in mouse liver microsomes assessed as hepatic extraction ratio at 1 uM measured for 45 mins by LC-MS/MS analysis; assay type: ADME, Microsome; details: read-out: ERH
[13] = Dose normalized AUC (0 to infinity) in Sprague-Dawley rat at 4 mg/kg administered as single IV bolus dose; assay type: ADME, organism-based; details: in vivo; in short: as §2
Mus musculus [14] = test: Reversal of scopolamine-induced memory impairment in mouse assessed as increase in spontaneous alteration at 0.003 mg/kg, po administered with compond and scopolamine at 60 mins and 30 mins respectively prior to test by T-maze test; assay type: functional; in short: as §1
[15] = molecular target: Neuronal acetylcholine receptor subunit alpha-7 (Rattus norvegicus) (UniProt Q05941); test: as §3, with “of acetylcholine response at 3 uM” for “of peak current”, “by automated” for “by manual”, “to potentiation of” for “to peak”, “current response” for “current potentiation”; assay type: cell-based
[16] = Stability in human liver microsomes assessed as hepatic extraction ratio at 1 uM measured for 45 mins by LC-MS/MS analysis; assay type: ADME, Microsome; details: read-out: ERH
Mus musculus [17] = test: Reversal of scopolamine-induced memory impairment in mouse assessed as increase in spontaneous alteration at 0.03 mg/kg, po administered with compond and scopolamine at 60 mins and 30 mins respectively prior to test by T-maze test; assay type: functional; in short: as §1
[18] = molecular target: Neuronal acetylcholine receptor subunit alpha-7 (Rattus norvegicus) (UniProt Q05941); test: Positive allosteric modulatory activity at rat alpha7 nAChR expressed in GH4C1 cells assessed as potentiation of peak current at -70 mV holding potential preincubated for 30 secs followed by co-application with acetylcholine by manual patch clamp assay relative to acetylcholine-induced peak current; assay type: cell-based; in short: as §4
Mus musculus [19] = test: Reversal of scopolamine-induced memory impairment in mouse assessed as increase in spontaneous alteration at 0.3 mg/kg, po administered with compond and scopolamine at 60 mins and 30 mins respectively prior to test by T-maze test; assay type: functional; in short: as §1
Mus musculus [20] = test: Reversal of scopolamine-induced memory impairment in mouse assessed as spontaneous alteration at 3 to 30 mg/kg, po administered with compond and scopolamine at 60 mins and 30 mins respectively prior to test by T-maze test; assay type: functional, organism-based
In short: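 Mouse T-maze continuous alternation task; reversal of scopolamine-induced loss of spontaneous alternation after ip or oral doses of 3 and 30 mg/kg; significant doses reported.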

Chain of Neuronal acetylcholine receptor subunit alpha-7 (Rattus norvegicus) (Q05941 whole entry): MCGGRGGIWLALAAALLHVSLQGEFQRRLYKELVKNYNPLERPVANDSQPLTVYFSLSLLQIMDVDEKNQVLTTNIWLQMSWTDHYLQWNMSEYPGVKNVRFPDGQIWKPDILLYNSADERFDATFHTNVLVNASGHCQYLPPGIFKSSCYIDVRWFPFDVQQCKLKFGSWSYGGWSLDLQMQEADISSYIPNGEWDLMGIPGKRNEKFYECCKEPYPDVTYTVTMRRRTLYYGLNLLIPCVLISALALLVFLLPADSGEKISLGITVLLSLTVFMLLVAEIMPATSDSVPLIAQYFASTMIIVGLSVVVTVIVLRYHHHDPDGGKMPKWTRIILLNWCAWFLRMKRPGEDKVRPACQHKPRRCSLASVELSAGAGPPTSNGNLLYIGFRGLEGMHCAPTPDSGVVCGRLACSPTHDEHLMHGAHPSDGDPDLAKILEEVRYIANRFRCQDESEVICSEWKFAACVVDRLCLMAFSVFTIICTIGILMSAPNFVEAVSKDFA
Chain of Neuronal acetylcholine receptor subunit alpha-7 (Q05941 whole entry): as above

COc1ccc(Cl)cc1NCC1C(c2ccc(S(=O)(=O)NN)cc2)C1(C)C (racemic)
Activity [1]: 130%

CC1(C)C(CNc2cc(F)ccc2OC(F)(F)F)C1c1ccc(S(N)(=O)=O)cc1 (racemic)
Activity [1]: 2440%

COc1ccc(S(N)(=O)=O)cc1NCC1C(c2ccc(S(N)(=O)=O)cc2)C1(C)C (racemic)
Activity [1]: < 100%

Cc1cc(F)c(F)cc1NC[C@@H]1[C@@H](c2ccc(S(N)(=O)=O)cc2)C1(C)C
percent reversal of scopolamine-induced memory impairment at 3 mg/kg (Mus musculus [2]): 31%
percent increase in spontaneous alternation at 10 mg/kg (Mus musculus [3]): 15%
percent reversal of scopolamine-induced memory impairment (increase in spontaneous alternation) at 1 mg/kg (Mus musculus [4]): 8%
Activity [1]: 420%

COc1ccc(Cl)cc1NC[C@H]1[C@H](c2ccc(S(N)(=O)=O)cc2)C1(C)C
Papp [5]: 14 ×10⁻⁶ cm/s
clearance [6]: 43 mL/min/kg
half-life [7]: 3.9 h
Ratio [8]: 25
Vd [9]: 5.1 L/kg
bioavailability [10]: 77%
percent reversal of scopolamine-induced memory impairment at 3 mg/kg (Mus musculus [2]): 90%
EC50 [11]: 63 nM
hepatic extraction ratio at 0.75 h, 1 µM [12]: 0.71
AUC/dose [13]: 1 µM·h/mg
Activity [1]: 11800%
inhibition in vivo at 0.003 mg/kg (Mus musculus [14]): -3%
Ratio [15]: 57
hepatic extraction ratio at 0.75 h, 1 µM [16]: 0.59
inhibition in vivo at 0.03 mg/kg (Mus musculus [17]): 11%
Emax [18]: 1630%
inhibition in vivo at 0.3 mg/kg (Mus musculus [19]): 65%

CC1(C)C(CNc2ccccc2)C1c1ccc(S(N)(=O)=O)cc1 (racemic)
Activity [1]: 2570 to 9890%

COc1ccc(Cl)cc1NC(=O)c1cccc(-c2ccc(S(N)(=O)=O)cc2)c1
Activity [1]: 410%
inhibition (Mus musculus [20]): inactive

CC1(C)C(CNC2CCCCC2)C1c1ccc(S(N)(=O)=O)cc1 (racemic)
Activity [1]: < 100%

Cc1cc(F)ccc1NCC1C(c2ccc(S(N)(=O)=O)cc2)C1(C)C (racemic)
Activity [1]: 8660%

CC1(C)[C@H](CNc2ccc(F)cc2C(F)(F)F)[C@H]1c1ccc(S(N)(=O)=O)cc1
percent reversal of scopolamine-induced memory impairment at 3 mg/kg (Mus musculus [2]): 38%
percent increase in spontaneous alternation at 10 mg/kg (Mus musculus [3]): -9%
percent reversal of scopolamine-induced memory impairment (increase in spontaneous alternation) at 1 mg/kg (Mus musculus [4]): -18%
Activity [1]: 410%

CC1(C)[C@@H](CNc2ccc(F)cc2C(F)(F)F)[C@@H]1c1ccc(S(N)(=O)=O)cc1
percent reversal of scopolamine-induced memory impairment at 3 mg/kg (Mus musculus [2]): 39%
percent increase in spontaneous alternation at 10 mg/kg (Mus musculus [3]): 79%
percent reversal of scopolamine-induced memory impairment (increase in spontaneous alternation) at 1 mg/kg (Mus musculus [4]): 40%
Activity [1]: 2860%

COc1ccc(C(F)(F)F)cc1NCC1C(c2ccc(S(N)(=O)=O)cc2)C1(C)C (racemic)
Activity [1]: 8170%

Cc1ccc(Cl)cc1NCC1C(c2ccc(S(N)(=O)=O)cc2)C1(C)C (racemic)
Activity [1]: 12300%

CC1(C)[C@@H](CNc2ccc(F)cc2OC(F)F)[C@@H]1c1ccc(S(N)(=O)=O)cc1
percent reversal of scopolamine-induced memory impairment at 3 mg/kg (Mus musculus [2]): 16%
percent increase in spontaneous alternation at 10 mg/kg (Mus musculus [3]): 51%
percent reversal of scopolamine-induced memory impairment (increase in spontaneous alternation) at 1 mg/kg (Mus musculus [4]): 46%
Activity [1]: 8170%

Cc1cc(F)ccc1NC[C@@H]1[C@@H](c2ccc(S(N)(=O)=O)cc2)C1(C)C
Activity [1]: 470%

COc1ccc(Cl)cc1NCC1C(c2ccc(S(=O)(=O)NO)cc2)C1(C)C (racemic)
Activity [1]: 720%

COc1ncccc1NCC1C(c2ccc(S(N)(=O)=O)cc2)C1(C)C (racemic)
Activity [1]: 2420%
